The text below walks through data of ChEMBL document CHEMBL5029186, “Searching for New Microbiome-Targeted Therapeutics through a Drug Repurposing Approach” (J Med Chem, 2021).

Data set [1] can be described thus: Drug metabolism in mini gut model assessed as metabolite formation by LC-MS/MS analysis. It is filed as ADME, tissue-based. An outline of the steps:
(§1)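 Anaerobic mini gut model: stool homogenized in pre-reduced mGAM (10 mL/g), settled 5 min, 50 μL slurry into 450 μL mGAM; compound 20 μM in DMSO (final DMSO 0.22%); 37 °C, 5% H₂/10% CO₂/85% N₂, up to 24 h; donor 1; triplicate. Supernatant acetonitrile-precipitated (1:3), LC–MS at 45 °C, 0.45 mL/min; metabolites analysed versus feces-free reference incubation in mGAM.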

Data set [2] can be described thus: Stability of compound in mini gut model at 24 hrs by LC-MS analysis. It is filed as ADME, tissue-based. An outline of the steps: (§2)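 Compound 20 μM (DMSO vehicle, final 0.22%) incubated anaerobically at 37 °C in mGAM inoculated with donor 1 fecal slurry (1:10 slurry, 50 μL into 450 μL) and in bacteria-free mGAM as reference, up to 24 h, triplicate. Samples mixed with 3 volumes cold acetonitrile, centrifuged 21,100g 15 min 4 °C; supernatant analysed by LC–MS (45 °C, 0.45 mL/min) for remaining parent drug.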

Data set [3] in a line: Drug metabolism in human gut microbes assessed as metabolite formation by LC-MS/MS analysis. It is filed as ADME. An outline of the steps: as §1
Data set [4] can be described thus: Stability of compound in mini gut model assessed as half life by LC-MS analysis. It is filed as ADME, tissue-based. An outline of the steps: as §2
Data set [5] can be described thus: Stability in human gut microbes assessed as half life by LC-MS analysis. It is filed as ADME. The method in brief: as §2

`Cl.Oc1noc2c1CCNC2`: the Drug metabolism result in data set [1] and in data set [3] was “Metabolite_Notdetected” throughout. Moreover, in data set [2], the Stability result is recorded as “Unstable”.

With `CCCCNc1ccc(C(=O)OCCOCCOCCOCCOCCOCCOCCOCCOCCOC)cc1` [BENZONATATE], the half-life in data set [4] and in data set [5] was > 48 h throughout. In addition, the Drug metabolism result in data set [1] and in data set [3] was “Metabolite_Notdetected” in each case.

Turning to `O=C([O-])[C@H]1/C(=C/CO)O[C@@H]2CC(=O)N21.[K+]` [CLAVULANATE POTASSIUM], the Drug metabolism entry in data set [1] and in data set [3] was “Metabolite_Notdetected” each time. For the same compound, in data set [2], the Stability entry was “Unstable”.

For the compound `CCN(CC)C(=O)/C(C#N)=C/c1cc(O)c(O)c([N+](=O)[O-])c1` [ENTACAPONE], the Drug metabolism result is reported as “Metabolite_Notdetected” in data set [1] and “Metabolite_Detected” in data set [3].

Turning to `NS(=O)(=O)c1cc2c(cc1Cl)NCNS2(=O)=O` [HYDROCHLOROTHIAZIDE], the half-life in data set [4] and in data set [5] was > 48 h throughout. The Drug metabolism entry in data set [1] and in data set [3] was “Metabolite_Notdetected” each time.

On to `COC1=C(OC)C(=O)C(CCCCCCCCCCO)=C(C)C1=O` [IDEBENONE], for which the Drug metabolism entry is recorded as “Metabolite_Notdetected” in data set [1] and “Metabolite_Detected” in data set [3].

Turning to `N[C@@H](Cc1ccc(O)c(O)c1)C(=O)O` [LEVODOPA], the half-life in data set [4] and in data set [5] was 30 h throughout. The Drug metabolism entry in data set [1] is on record as “Metabolite_Notdetected”; in data set [3], “Metabolite_Detected”.

For the compound `O=S(=O)([O-])CCS.[Na+]` [MESNA], the Drug metabolism result in data set [1] and in data set [3] was “Metabolite_Detected” throughout. Moreover, the Stability entry in data set [2] was “Unstable”.

On to `C1N2CN3CN1CN(C2)C3` [METHENAMINE], for which the half-life in data set [4] and in data set [5] was 10 h throughout. The Drug metabolism entry in data set [1] was “Metabolite_Notdetected”; in data set [3], “Metabolite_Detected”.

As to `CCCc1nc(C(C)(C)O)c(C(=O)OCc2oc(=O)oc2C)n1Cc1ccc(-c2ccccc2-c2nnn[nH]2)cc1` [OLMESARTAN MEDOXOMIL], the Drug metabolism result in data set [1] and in data set [3] was “Metabolite_Detected” in each case. Moreover, the Stability entry in data set [2] is reported as “Unstable”.
